Results gathered from unrelated publications.
Each line is one published result; the experiments were not run side by side.
Organism: Escherichia coli
Observed: microbial growth

Compound | method | cells | strain | time | setting | MIC
CC1(C)S[C@@H]2[C@H](NC(=O)[C@H](N)c3ccccc3)C(=O)N2[C@H]1C(=O)O | broth dilution |  | ATCC25922 |  |  | 8 µg/mL
CCCCCCC/C=C/C(=O)N1C(=O)/C(=C(/C)O)C(=O)C1CO (centres unmarked) |  | K12 | K12 |  |  | > 200 µg/mL
COc1c(C)c(O)c(C)c(O)c1C(=O)/C=C/c1ccccc1 | broth dilution |  | ATCC25922 |  |  | 1250 µg/mL
CO[C@H]1/C=C/O[C@@]2(C)Oc3c(C)c(O)c4c(O)c(c(/C=N/N5CCN(C)CC5)c(O)c4c3C2=O)NC(=O)/C(C)=C\C=C\[C@H](C)[C@H](O)[C@@H](C)[C@@H](O)[C@@H](C)[C@H](OC(C)=O)[C@@H]1C |  |  | ATCC25922 |  |  | 4 µg/mL
C=CCOc1c(C)c(O)c(C(=O)/C=C/c2ccccc2)c(OC)c1C | broth dilution |  | ATCC25922 |  |  | 5000 µg/mL
N=C(N)c1ccc(OCCCCCCCCCCCOc2ccc(C(=N)N)cc2)cc1 |  |  | BW25113 |  |  | 50 µg/mL
Cc1ccc2nc(-c3ccc(Cl)c(Cl)c3)n(Cc3ccccc3)c2c1 | broth dilution |  | ATCC25922 |  |  | 32 µg/mL
CC(C)Oc1c(NC(=O)c2ccc(NC(=O)[C@H](CC(N)=O)NC(=O)c3ccc(NC(=O)c4ccc(C#N)cc4)cc3)cc2)ccc(C(=O)Nc2ccc(C(=O)O)cc2)c1O |  |  | ATCC25922 |  |  | 0.02 µg/mL
N=C(N)c1ccc(OCc2ccccc2COc2ccc(C(=N)N)cc2)cc1 | broth dilution |  | BW25113 |  |  | > 200 µg/mL
Cc1ccc(C)n1-c1ccc(-c2nnc(-c3ccc(O)cc3)[nH]2)cc1 | broth dilution |  | ATCC10536 | 18 h |  | 250 µg/mL
CC(NCCCN)c1cc2cc(Br)ccc2[nH]1 (centres unmarked) | broth dilution |  | ATCC25922 |  |  | 128 µg/mL
CO[C@@H](C(N)=O)[C@H](NC(=O)c1ccc(NC(=O)c2ccc(C#N)cc2)cc1)C(=O)Nc1ccc(C(=O)Nc2ccc(C(=O)Nc3ccc(C(=O)O)cc3)c(O)c2OC(C)C)cc1 |  |  | DSM1116 |  |  | < 0.03 µg/mL
N=C(N)c1ccc(OCc2ccc(Br)cc2COc2ccc(C(=N)N)cc2)cc1 | broth dilution |  | W3110 |  |  | 200 µg/mL
Cc1ccc2nc(-c3ccc(Cl)cc3)[nH]c2c1 | broth dilution |  | ATCC25922 |  |  | 256 µg/mL
O=C(O)c1cn(C2CC2)c2cc(N3CCNCC3)c(F)cc2c1=O | broth dilution |  |  | 24 h |  | 4.72 µM
C/C(=C\c1ccc(C#N)cc1)C(=O)Nc1ccc(C(=O)N[C@@H](CC(N)=O)C(=O)Nc2ccc(C(=O)Nc3ccc(C(=O)Nc4ccc(C(=O)O)cc4)c(O)c3OC(C)C)cc2)cc1 |  |  | DSM1116 |  |  | 0.125 µg/mL
Fc1ccccc1NCc1ccc(Oc2ccccn2)cc1 |  |  |  |  |  | > 25 µg/mL
CNc1cccc2cc(C(=O)Nc3ccc(C(=O)O)cc3)c(=O)[nH]c12 | broth dilution |  | ATCC25922 |  |  | 64 µg/mL
O=C(CCCCCC[P+](c1ccccc1)(c1ccccc1)c1ccccc1)Nc1ccc(O)c(O)c1.[Br-] | broth dilution |  | ATCC25922 | 18 h |  | > 32 µg/mL
Cc1c(CN(C)C(=O)/C=C/c2cnc3c(c2)CC(CCN)C(=O)N3)oc2ccccc12.Cl (centres unmarked) | broth dilution |  | MG1655 |  | clinical isolate | 8 µg/mL
COc1c(C)c(OC(=O)c2ccccc2)c(C)c(O)c1C(=O)/C=C/c1ccccc1 | broth dilution |  | ATCC25922 |  |  | 5000 µg/mL
CC(C)Oc1c(NC(=O)c2ccc(NC(=O)[C@H](CC(N)=O)NC(=O)c3ccc(NC(=O)c4ccccc4[N+](=O)[O-])cc3)cc2)ccc(C(=O)Nc2ccc(C(=O)O)cc2)c1O |  |  | DSM1116 |  |  | 8 µg/mL
COc1ccc(-c2nc3ccccc3[nH]2)cc1O | broth dilution |  | ATCC25922 |  |  | 256 µg/mL
Cc1cc(=O)[nH]n1C(=O)c1ccc(-n2c(C)ccc2C)cc1 | broth dilution |  | ATCC10536 | 18 h |  | 250 µg/mL
Cc1ccc2nc(-c3ccc(Cl)cc3Cl)[nH]c2c1 | broth dilution |  | ATCC25922 |  |  | 64 µg/mL
O=[N+]([O-])c1ccc(-c2nc3cccc(O)c3[nH]2)o1 | broth dilution |  | ATTC25922 |  |  | 2 µg/mL
CC(C)Oc1c(NC(=O)c2ccc(NC(=O)[C@H](CC(N)=O)NC(=O)c3ccc(NC(=O)c4ccc(C#N)nc4)cc3)cc2)ccc(C(=O)Nc2ccc(C(=O)O)cc2)c1O |  |  | DSM1116 |  |  | ≤ 0.03 µg/mL

Compound | method | cells | strain | time | setting | MIC
Cc1ccc(C)n1-c1ccc(-c2nnc(-c3c(Cl)cccc3Cl)[nH]2)cc1 | broth dilution |  | ATCC10536 | 18 h |  | 62.5 µg/mL
C[C@H]1COc2c(N3CCN(C)CC3)c(F)cc3c(=O)c(C(=O)O)cn1c23 | broth dilution |  | ATCC25922 |  |  | 0.25 µg/mL
CC(C)Oc1c(NC(=O)c2ccc(NC(=O)[C@H](CC(N)=O)NC(=O)c3ccc(NC(=O)c4cc(=O)c(O)c[nH]4)cc3)cc2)ccc(C(=O)Nc2ccc(C(=O)O)cc2)c1O |  |  | DSM1116 |  |  | > 64 µg/mL
Fc1cccc(Cl)c1-c1nc2ccccc2[nH]1 | broth dilution |  | ATCC25922 |  |  | 64 µg/mL
CC(C)Oc1c(NC(=O)c2ccc(NC(=O)[C@H](CC(N)=O)NC(=O)c3ccc(C#Cc4ccc(C#N)cc4)cc3)cc2)ccc(C(=O)Nc2ccc(C(=O)O)cc2)c1O |  |  | DSM1116 |  |  | 0.06 µg/mL
Cc1ccc2nc(-c3ccco3)n(Cc3ccccc3)c2c1 | broth dilution |  | ATCC25922 |  |  | 128 µg/mL
Brc1cccc(NCc2ccc(Oc3ccccn3)cc2)c1 |  |  |  |  |  | > 50 µg/mL
N=C(N)c1ccc(OCc2cc(Br)cc(COc3ccc(C(=N)N)cc3)c2)cc1 | broth dilution |  | W3110 |  |  | 100 µg/mL
CCCCCCCCCCCC(=O)Oc1c(C)c(O)c(C(=O)/C=C/c2ccccc2)c(OC)c1C | broth dilution |  | ATCC25922 |  |  | 5000 µg/mL
CN(C)c1ccc(-c2nc3ccccc3[nH]2)cc1 | broth dilution |  | ATCC25922 |  |  | 64 µg/mL
O=C(Cc1cc(O)c(O)c(O)c1)NCCCCCCCC[P+](c1ccccc1)(c1ccccc1)c1ccccc1.[Br-] | broth dilution |  | ATCC25922 | 18 h |  | > 32 µg/mL
N=C(N)c1ccc(OCc2ccc(-c3ccccc3)cc2COc2ccc(C(=N)N)cc2)cc1 | broth dilution |  | W3110 |  |  | > 200 µg/mL
O=C(Nc1ccc([N+](=O)[O-])cc1F)c1ccccc1O | broth dilution |  | ATCC25922 |  |  | > 64 µg/mL
N=C(N)c1ccc(OCc2cccc(COc3ccc(C(=N)N)cc3)c2)cc1 |  |  | BW25113 |  |  | > 200 µg/mL
C[C@H](CCC(=O)NCCCNCCCCNCCCN)[C@H]1CCC2=C3CC[C@@H]4C[C@H](O)CC[C@]4(C)[C@H]3C[C@H](O)[C@@]21C | broth dilution |  | MG1655 | 20 h |  | 64 µg/mL
N=C(N)c1cccc(OCCCCCOc2cccc(C(=N)N)c2)c1 |  |  | BW25113 |  |  | > 200 µg/mL
Cc1ccc2nc(-c3ccc([N+](=O)[O-])cc3)n(Cc3ccccc3Cl)c2c1 | broth dilution |  | ATCC25922 |  |  | 32 µg/mL
CC1=NN(CNc2ccc(Cl)cc2)C(=O)C1=NNn1c(-c2ccccc2)nc2ccccc2c1=O | broth dilution |  |  | 24 h |  | 51.5 µM
Clc1ccc(NCc2ccc(Oc3ccccn3)cc2)cc1 |  |  |  |  |  | > 50 µg/mL
CC(C)Oc1c(NC(=O)c2ccc(NC(=O)[C@H](CC(N)=O)NC(=O)c3ccc(NC(=O)c4cccc([N+](=O)[O-])c4)cc3)cc2)ccc(C(=O)Nc2ccc(C(=O)O)cc2)c1O |  |  | DSM1116 |  |  | > 64 µg/mL
C[C@@H](O)[C@H]1C(=O)N2C(C(=O)O)=C(S[C@@H]3CN[C@H](C(=O)N(C)C)C3)[C@H](C)[C@H]12 | broth dilution |  | ATCC35218 |  |  | ≤ 0.125 µg/mL
CCCCC(=O)N1C(=O)/C(=C(/C)O)C(=O)C1CC(C)C (centres unmarked) |  | K12 | K12 |  |  | > 200 µg/mL
CN(C)[C@@H]1C(O)=C(C(N)=O)C(=O)[C@@]2(O)C(O)=C3C(=O)c4c(O)cccc4[C@@](C)(O)[C@H]3C[C@@H]12 |  |  | ATCC25922 |  |  | 4 µg/mL
CCCCCCC#Cc1cncc(-c2nnc(SCc3ccc([N+](=O)[O-])o3)n2C)c1 |  |  |  |  |  | ≥ 20 µg/mL
CCCCCCC/C=C/C(=O)N1C(=O)/C(=C(\O)c2ccc(OCOCCOC)cc2)C(=O)C1CC(C)C (centres unmarked) |  | K12 | K12 |  |  | > 200 µg/mL
N=C(N)c1cccc(OCc2cccc(COc3cccc(C(=N)N)c3)c2)c1 | broth dilution |  | BW25113 |  |  | > 200 µg/mL
